Source: PubChem BioAssay (several laboratories)
Only some compounds are listed: those with a hit (about 0.98% of all), similar ones and a draw of the others.
Yeast growth inh: growth inhibitors of yeast BB579 in restrictive medium, primary screen, yeast lifespan-shortening project, S. cerevisiae. OD615, 48 h. inhibition, % at 10 µM. actives 0.51% (n = 140,000);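 active = inhibition above a set limit, 3 SD over the mean compound inhibition, cut at about 44% in these data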
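Test system: S. cerevisiae DeaD strain BB579 yeast; Medium: restrictive CSMM-D medium; Compound: one dose, 10 µM compound with 0.25% DMSO; Incubation: 4 h cell preincubation, 48 h compound exposure, 30 °C humidified; Signal: OD at 615 nm; Benchmarks: amphotericin B at 10 µg/mL as positive control.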
S1P3 antagonist: S1P3 receptor antagonists, primary screen, cell-based. Sphingosine 1-phosphate receptor 3 (Homo sapiens), Q99500. CHO S1P3 NFAT-BLA reporter, FRET fluorescence, antagonist mode. inhibition, % at 4.98 µM. actives 0.27% (n = 170,000);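 active = inhibition above the plate cutoff, the mean inhibition of test wells on that plate plus 3 SD, cut at about 28% in these data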;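 note: cells challenged with S1P at its EC80 of 0.8 µM; blue over green emission ratio from cleaved BLA substrate after 4 h stimulation; 0% = S1P-stimulated wells and 100% = unstimulated DMSO-only wells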
Target sequence (Q99500 whole entry, looked up): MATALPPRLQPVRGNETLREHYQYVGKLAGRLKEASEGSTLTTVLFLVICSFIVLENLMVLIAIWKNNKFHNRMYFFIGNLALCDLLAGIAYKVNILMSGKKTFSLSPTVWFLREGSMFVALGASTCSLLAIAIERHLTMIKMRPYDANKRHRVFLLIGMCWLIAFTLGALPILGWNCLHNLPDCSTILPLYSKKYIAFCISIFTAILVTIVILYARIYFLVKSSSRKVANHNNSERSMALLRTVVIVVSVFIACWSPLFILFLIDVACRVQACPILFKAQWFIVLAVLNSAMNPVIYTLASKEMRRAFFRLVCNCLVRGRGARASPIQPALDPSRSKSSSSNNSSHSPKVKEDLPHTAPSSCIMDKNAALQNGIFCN
Yeast lifespan up: compounds extending yeast replicative lifespan, primary screen, S. cerevisiae, OD615; actives 0.68% (n = 130,000); S. cerevisiae growth with nicotinamide; deaD strain in restrictive glucose medium; inhibition of the nicotinamide effect, % at 10 µM; AID 775, 2007;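 active = inhibition above a set limit, placed 3 SD over the median of all compounds, cut at about 26% in these data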;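 note: 0% = nicotinamide-treated wells and 100% = cells grown without nicotinamide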
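Measured by: optical density (absorbance) at 615 nm; System: modified budding yeast, DeaD strain; Medium: restrictive CSMM-D dextrose medium; Timing: 4 h preincubation then 48 h treatment at 30 °C.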
* marks the source's active call; other numbers are inactive results.

For CCOC(=O)c1c(N)sc(C(O)(C(F)(F)F)C(F)(F)F)c1-c1ccc(Cl)cc1 the results were Yeast growth inh 52* and Yeast lifespan up -12.
O=C(Nc1ccc(Cl)cc1)c1csc(Cc2ccccc2)n1 was read as S1P3 antagonist 2.
For CC12C(=O)N(c3cccc4cccnc34)C(=O)C1C1C=CC2C1 (stereo unspecified) the results were Yeast growth inh 46*, S1P3 antagonist -27 and Yeast lifespan up -8.
CC(Nc1ccc(Cl)cc1)c1cc(Cl)ccc1O (stereo unspecified) was read as Yeast growth inh 8.
`O=C(O)C1CCCCC1C(=O)NCc1ccc(F)cc1` (stereo unspecified) gave Yeast growth inh -40, S1P3 antagonist -9 and Yeast lifespan up -18.
CCOc1cc(/C=N/Nc2ccccc2Cl)ccc1OCC(=O)O was read as Yeast growth inh 96*, S1P3 antagonist 3 and Yeast lifespan up -9.
`O=C(c1ccc(CNc2c(N3CCOCC3)c(=O)c2=O)cc1)N1CC=C(c2ccccc2)CC1` gave Yeast growth inh 2, S1P3 antagonist -2 and Yeast lifespan up -16.
`CC1C(C)C(O)(c2ccccc2)CCN1C` (stereo unspecified) gave Yeast growth inh -34.
For CC1=NN(c2ccccc2)C(=O)C1C(=O)c1ccc(Cl)cc1 (stereo unspecified) the results were Yeast growth inh -35 and Yeast lifespan up 14.
Screening O=C1c2ccccc2-c2c1cccc2C(=O)N1CCOCC1 returned Yeast growth inh -17.
CC12C(=O)N(c3ccccc3C(=O)O)C(=O)C1C1C=CC2C1 (stereo unspecified) was read as Yeast growth inh -6, S1P3 antagonist -6 and Yeast lifespan up 1.
`COc1ccc(NC(=O)CSc2nnc(CNC(=O)c3ccco3)o2)c(OC)c1` gave Yeast growth inh -47 and Yeast lifespan up -6.
`COc1ccccc1N(CN1CCCC1=O)C(=O)c1c(F)cccc1F` gave Yeast growth inh -22, S1P3 antagonist -31 and Yeast lifespan up 103*.
For CCn1nc(C)c(Br)c1-c1nc(-c2ccc(C)cc2)no1 the results were S1P3 antagonist -11.
For COC(=O)NCC12CC3CC(C1)CC(CNC(=O)OC)(C3)C2 the results were Yeast growth inh -38 and Yeast lifespan up 37*.
CCCCOC(=O)Sc1nc2ccccc2o1 was read as Yeast growth inh 100*, S1P3 antagonist -40 and Yeast lifespan up -19.
Screening Nc1nsc2ccccc12 returned Yeast growth inh 46*, S1P3 antagonist 19 and Yeast lifespan up -8.
`COC(=O)Cc1ccc2sc(-c3ccccc3)nc2c1` gave Yeast growth inh -11, S1P3 antagonist 0 and Yeast lifespan up -5.
For Cc1nn(C)c(Oc2cccc(C(F)(F)F)c2)c1C#N the results were S1P3 antagonist -3.
Screening Cc1[nH]n(-c2ncc(-c3ccccc3)s2)c(=O)c1C(c1ccc(Cl)cc1)C(C#N)C#N (stereo unspecified) returned Yeast growth inh 0, S1P3 antagonist 1 and Yeast lifespan up 35*.
`COc1ccccc1OC(=O)CCN1c2ccccc2Sc2ccccc21` gave Yeast growth inh -23, S1P3 antagonist 8 and Yeast lifespan up 1.
CC1=[N+](C)N(c2ccccc2)C(=O)C1N=Cc1ccccc1Cl (stereo unspecified) was read as Yeast growth inh -15, S1P3 antagonist 2 and Yeast lifespan up 3.
`COc1cc(CO)c(Br)cc1OCC(N)=O` gave S1P3 antagonist -6.
`O=C1CC(c2ccc(Cl)cc2)CC(=O)C1CS(=O)(=O)c1ccccc1` (stereo unspecified) gave S1P3 antagonist -7.
For O=C(O)c1cccc(C(=O)Nc2cccc(NC(=O)C3CCCO3)c2)c1 (stereo unspecified) the results were Yeast growth inh -8, S1P3 antagonist -2 and Yeast lifespan up 0.
For Cc1cc(/C=C2/NC(=O)N(Cc3ccccc3F)C2=O)c(C)n1-c1ccccn1 the results were Yeast growth inh -52, S1P3 antagonist 11 and Yeast lifespan up 6.
CC1(C)CC(=O)C(=Cc2cn(CCC#N)nc2-c2ccc(Cl)cc2)C(=O)C1 was read as Yeast growth inh -51, S1P3 antagonist 2 and Yeast lifespan up 39*.
Screening CC(C)n1cc(-c2nc(C(=O)NN)cs2)c(=O)n(Cc2ccccc2)c1=O returned S1P3 antagonist 0.
CCOC(=O)c1nnn(-c2nonc2-n2cccc2)c1CCl was read as Yeast growth inh -21 and Yeast lifespan up 55*.
For Cn1c(-c2c(N)n(C3CCCC3)c3nc4ccccc4nc23)nc2ccccc21 the results were Yeast growth inh 16, S1P3 antagonist 75* and Yeast lifespan up -9.
